From ChEMBL document CHEMBL3774315, “Discovery of new low-molecular-weight p53-Mdmx disruptors and their anti-cancer activities” (Bioorg Med Chem, 2016) come the findings set out here.

Each structure is given as a SMILES string. Active and inactive are the calls of the source. The calls are words filed in the database; no cut-off is given here.

In data set [1] the target is Tumour suppressor protein p53/Mdm4 (Homo sapiens, UniProt O15151+P04637). Put plainly: Inhibition of Flag-tagged p53/GST-tagged Mdmx (unknown origin) expressed in Escherichia coli BL21 after 1 hr by ELISA microplate reader method.
Tumour suppressor protein p53/Mdm4, sequence (P04637 whole entry): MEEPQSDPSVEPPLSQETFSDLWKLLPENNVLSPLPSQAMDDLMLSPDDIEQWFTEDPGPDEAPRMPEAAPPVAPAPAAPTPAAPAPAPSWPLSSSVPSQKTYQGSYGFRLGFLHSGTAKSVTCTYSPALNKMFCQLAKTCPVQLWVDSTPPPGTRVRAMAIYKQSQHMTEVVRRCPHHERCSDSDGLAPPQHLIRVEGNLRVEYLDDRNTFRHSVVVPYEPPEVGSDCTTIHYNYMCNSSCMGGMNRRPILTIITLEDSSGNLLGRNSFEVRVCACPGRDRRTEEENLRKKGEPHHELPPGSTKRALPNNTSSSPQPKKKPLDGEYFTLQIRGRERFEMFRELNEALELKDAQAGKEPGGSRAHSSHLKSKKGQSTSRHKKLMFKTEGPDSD
Tumour suppressor protein p53/Mdm4, sequence (O15151 whole entry): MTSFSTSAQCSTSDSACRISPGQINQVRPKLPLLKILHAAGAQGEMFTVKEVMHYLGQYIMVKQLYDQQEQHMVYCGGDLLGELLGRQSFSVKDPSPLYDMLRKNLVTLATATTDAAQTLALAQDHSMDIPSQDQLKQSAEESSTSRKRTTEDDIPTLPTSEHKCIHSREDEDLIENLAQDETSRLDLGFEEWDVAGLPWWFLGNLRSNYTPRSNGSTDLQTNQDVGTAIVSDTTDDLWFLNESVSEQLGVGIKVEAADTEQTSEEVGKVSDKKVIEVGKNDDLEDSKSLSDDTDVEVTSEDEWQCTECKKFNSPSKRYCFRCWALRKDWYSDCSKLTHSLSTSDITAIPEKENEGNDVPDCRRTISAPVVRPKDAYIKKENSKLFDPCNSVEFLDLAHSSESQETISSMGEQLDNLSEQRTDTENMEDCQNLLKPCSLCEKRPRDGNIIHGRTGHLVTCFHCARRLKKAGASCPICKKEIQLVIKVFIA
The target of data set [2] is Tumour suppressor p53/oncoprotein Mdm2 (Homo sapiens, UniProt P04637+Q00987). Put plainly: Inhibition of Flag-tagged p53/GST-tagged Mdm2 (unknown origin) expressed in Escherichia coli BL21 after 1 hr by ELISA microplate reader method.
Tumour suppressor p53/oncoprotein Mdm2, sequence (P04637 whole entry): as the sequence (P04637 whole entry) above
Tumour suppressor p53/oncoprotein Mdm2, sequence (Q00987 whole entry): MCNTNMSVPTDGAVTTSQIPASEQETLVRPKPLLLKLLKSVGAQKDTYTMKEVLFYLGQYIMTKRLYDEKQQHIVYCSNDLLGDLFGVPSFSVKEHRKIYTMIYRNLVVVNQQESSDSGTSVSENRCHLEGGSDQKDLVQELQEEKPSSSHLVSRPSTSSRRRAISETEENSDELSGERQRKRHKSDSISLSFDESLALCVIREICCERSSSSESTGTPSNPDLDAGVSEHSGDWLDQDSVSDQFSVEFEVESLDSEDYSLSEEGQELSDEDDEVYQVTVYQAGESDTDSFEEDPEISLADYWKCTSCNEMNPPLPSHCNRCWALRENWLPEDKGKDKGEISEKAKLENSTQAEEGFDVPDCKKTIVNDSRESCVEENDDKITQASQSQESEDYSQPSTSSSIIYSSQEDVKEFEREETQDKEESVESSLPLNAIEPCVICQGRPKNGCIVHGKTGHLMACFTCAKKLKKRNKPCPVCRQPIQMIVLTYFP
The target in data set [3] is Cellular tumor antigen p53/Peptidyl-prolyl cis-trans isomerase D (Homo sapiens, UniProt P04637+Q08752). The experiment in a line: Inhibition of Flag-tagged p53/GST-tagged PPID (unknown origin) expressed in Escherichia coli BL21 after 1 hr by ELISA microplate reader method.
Cellular tumor antigen p53/Peptidyl-prolyl cis-trans isomerase D, sequence (P04637 whole entry): as the sequence (P04637 whole entry) above
Cellular tumor antigen p53/Peptidyl-prolyl cis-trans isomerase D, sequence (Q08752 whole entry): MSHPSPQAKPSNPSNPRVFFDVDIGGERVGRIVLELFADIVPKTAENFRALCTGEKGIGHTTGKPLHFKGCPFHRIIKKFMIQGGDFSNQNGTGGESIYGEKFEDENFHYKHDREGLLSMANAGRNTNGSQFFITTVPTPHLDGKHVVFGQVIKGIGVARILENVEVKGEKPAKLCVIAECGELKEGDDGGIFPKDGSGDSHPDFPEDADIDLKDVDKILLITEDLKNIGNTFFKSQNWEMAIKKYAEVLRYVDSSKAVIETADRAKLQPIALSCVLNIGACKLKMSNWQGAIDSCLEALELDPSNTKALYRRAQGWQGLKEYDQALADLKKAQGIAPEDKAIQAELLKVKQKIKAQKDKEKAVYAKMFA
The target in data set [4] is Cellular tumor antigen p53/Death-associated protein kinase 1 (Homo sapiens, UniProt P04637+P53355). The experiment in a line: Inhibition of Flag-tagged p53/GST-tagged DAPK1 (unknown origin) expressed in Escherichia coli BL21 after 1 hr by ELISA microplate reader method.
Cellular tumor antigen p53/Death-associated protein kinase 1, sequence (P04637 whole entry): as the sequence (P04637 whole entry) above
Cellular tumor antigen p53/Death-associated protein kinase 1, sequence (P53355 whole entry): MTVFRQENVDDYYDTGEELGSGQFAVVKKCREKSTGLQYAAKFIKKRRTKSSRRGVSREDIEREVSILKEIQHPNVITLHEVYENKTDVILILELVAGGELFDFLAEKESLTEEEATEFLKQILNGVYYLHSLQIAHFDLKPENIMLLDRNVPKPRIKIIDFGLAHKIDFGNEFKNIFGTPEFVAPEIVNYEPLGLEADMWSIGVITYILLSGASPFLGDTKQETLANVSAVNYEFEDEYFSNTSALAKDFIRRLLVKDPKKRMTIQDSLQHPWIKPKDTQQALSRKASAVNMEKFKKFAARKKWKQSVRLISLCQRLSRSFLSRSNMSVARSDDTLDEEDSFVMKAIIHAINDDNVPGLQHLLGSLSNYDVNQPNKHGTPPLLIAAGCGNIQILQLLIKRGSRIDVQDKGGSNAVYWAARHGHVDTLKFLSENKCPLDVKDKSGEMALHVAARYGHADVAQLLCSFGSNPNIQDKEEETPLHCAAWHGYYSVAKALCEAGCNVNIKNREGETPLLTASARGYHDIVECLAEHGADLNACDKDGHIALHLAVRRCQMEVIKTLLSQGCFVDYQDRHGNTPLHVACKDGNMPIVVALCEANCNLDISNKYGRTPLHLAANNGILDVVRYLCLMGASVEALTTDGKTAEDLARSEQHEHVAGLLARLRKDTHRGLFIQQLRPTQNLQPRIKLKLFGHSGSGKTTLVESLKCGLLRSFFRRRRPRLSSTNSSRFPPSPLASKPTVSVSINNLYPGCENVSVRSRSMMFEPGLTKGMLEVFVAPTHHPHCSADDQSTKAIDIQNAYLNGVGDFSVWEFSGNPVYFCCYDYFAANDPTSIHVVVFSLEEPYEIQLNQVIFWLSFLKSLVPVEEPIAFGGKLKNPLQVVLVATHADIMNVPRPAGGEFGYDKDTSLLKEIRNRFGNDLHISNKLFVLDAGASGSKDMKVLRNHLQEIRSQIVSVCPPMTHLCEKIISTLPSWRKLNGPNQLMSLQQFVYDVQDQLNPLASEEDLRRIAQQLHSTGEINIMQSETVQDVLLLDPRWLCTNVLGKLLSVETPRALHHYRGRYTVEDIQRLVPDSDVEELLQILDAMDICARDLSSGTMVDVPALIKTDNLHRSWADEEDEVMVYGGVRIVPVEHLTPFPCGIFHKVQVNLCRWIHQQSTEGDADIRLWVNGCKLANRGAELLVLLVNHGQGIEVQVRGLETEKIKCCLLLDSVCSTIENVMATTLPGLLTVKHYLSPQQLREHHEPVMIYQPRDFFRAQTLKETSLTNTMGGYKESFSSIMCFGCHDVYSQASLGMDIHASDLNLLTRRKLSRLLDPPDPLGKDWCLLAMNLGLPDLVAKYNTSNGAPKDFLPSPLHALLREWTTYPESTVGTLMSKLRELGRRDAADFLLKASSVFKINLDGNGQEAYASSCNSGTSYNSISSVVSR
For data set [5], the system named is MCF7. Put plainly: Upregulation of Mdm2 in human MCF7 cells after 24 hrs by Western blot analysis. In kind it is functional, cell-based. The procedure, abridged: (§1)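 MCF-7 cells plated at 1.0 × 10^6 per 60-mm dish, grown 24 h, washed and given fresh medium for another 24 h. Treated with compound or 0.1% DMSO for 24 or 48 h. Floating and adherent cells lysed in Tris/NaCl/EDTA/EGTA/NP-40 buffer with Na3VO4, NaF, DTT, PMSF and protease inhibitors. 10 µg protein separated by SDS-PAGE, probed with primary antibodies at 1:1000, detected by ECL chemiluminescence.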

For data set [6], the system named is MCF7. The experiment in a line: Increase in p53 expression in human MCF7 cells nuclei after 24 hrs by DAPI staining based immunofluorescence microscopy. Type of data set: functional, cell-based. Summed up: (§2)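 Cells seeded at 3.0 × 10^4/mL in chamber slides and grown 24 h, then exposed to 10 µM sample for a further 24 h. Fixed in 3% paraformaldehyde (25 °C, 30 min), permeabilized with 0.05% Triton X-100 and blocked with 3% BSA. Stained with anti-p53 (1:50, overnight, 4 °C) and an Alexa 488 secondary (1:200, 30 min). Nuclei counterstained with DAPI; examined by fluorescence/confocal microscopy.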

A further data set concerns IMR-32. Put plainly: Increase in p53 expression in human IMR32 cells nuclei after 24 hrs by DAPI staining based immunofluorescence microscopy. Type of data set: functional, cell-based. The procedure, abridged:
as §2

In data set [7] the test system is MCF7. Put plainly: Upregulation of p53 in human MCF7 cells after 24 hrs by Western blot analysis. Type of data set: functional, cell-based. Summed up:
as §1
On the technique in general: A western blot detects proteins with antibodies after separation by electrophoresis.

In data set [8] the test system is MCF7. Put plainly: Upregulation of p21 in human MCF7 cells after 24 hrs by Western blot analysis. In kind it is functional, cell-based. Summed up: as §1
The subject of data set [9] is Mus musculus. Put plainly: Toxicity in human HCT116 cells xenografted nude BALB/c mouse assessed as body weight loss at 100 mg/kg/day, po administered every other day until day 38 and measured on day 40. In kind it is organism-based, HCT-116. As to conditions: in vivo. The procedure, abridged:
(§3)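 HCT116 cells (1.5 × 10^6 per 100 µL Matrigel) injected s.c. into the backs of 6-week-old female BALB/c-nu/nu mice. Once tumors reached 70–143 mm3, compound (2.0 or 3.0 mg/200 µL) or vehicle (0.1% Tween 80, 200 µL) was given orally every other day until day 38. n = 6 or 9 treated, 7 control. Tumor length, width and body weight were monitored. Activity is mean treated tumor volume as a percentage of control.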
Background: In xenograft studies the graft and the host belong to different species.

Data set [10] concerns Mus musculus. The experiment in a line: Upregulation of Mdm2 protein expression in human HCT116 cells xenografted nude BALB/c mouse tumors at 150 mg/kg/day, po administered every other day until day 38 and measured on day 40 by Western blot analysis. Type of data set: functional, organism-based. As to conditions: HCT-116. Summed up:
(§4)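 Tumors excised at day 40 from orally dosed HCT116-xenograft nude mice, frozen in liquid nitrogen, ground and suspended in lysis buffer, then spun at 15,000 × g at 4 °C. 10 µg protein (measured by BCA) run on SDS-PAGE, blotted to PVDF and probed for p53, Mdm2, p21 and cleaved caspase 3 (1:1000) or full-length caspase 3 (3:1000). ECL detection.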

The test system of data set [11] is MCF7. The experiment in a line: Cytotoxicity against human MCF7 cells expressing WT p53 and Mdmx assessed as growth inhibition after 48 hrs by crystal violet staining based spectrophotometry. Type of data set: functional, cell-based. Summed up:
(§5)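 Cells seeded at 2 × 10^4 per well and held 24 h at 37 °C in 5% CO2. Serial dilutions (0, 10, 15, 20, 25 or 30 µM) then added for 48 h. Cells stained 15 min with crystal violet (0.75% dye, 0.25% NaCl, 1.75% formaldehyde, 50% EtOH) and read at 600 nm. Viability is expressed as percent of untreated control.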

Data set [12] concerns Mus musculus. Put plainly: Upregulation of p53 protein expression in human HCT116 cells xenografted nude BALB/c mouse tumors at 150 mg/kg/day, po administered every other day until day 38 and measured on day 40 by Western blot analysis. In kind it is functional, organism-based. The conditions noted are these: HCT-116. Summed up:
as §4

The subject of the next data set is A-431. Put plainly: Cytotoxicity against human A431 cells expressing mutant p53 assessed as growth inhibition after 48 hrs by crystal violet staining based spectrophotometry. In kind it is functional, cell-based. Summed up: as §5
Data set [13] relates to Mus musculus. Put plainly: Induction of apoptosis in human HCT116 cells xenografted nude BALB/c mouse tumors assessed as upregulation of caspase-3 protein expression at 150 mg/kg/day, po administered every other day until day 38 and measured on day 40 by Western blot analysis. In kind it is functional, organism-based. As to conditions: HCT-116. The procedure, abridged:
as §4

Data set [14] has as its system Mus musculus. Put plainly: Toxicity in human HCT116 cells xenografted nude BALB/c mouse assessed as body weight loss at 150 mg/kg/day, po administered every other day until day 38 and measured on day 40. In kind it is organism-based, HCT-116. As to conditions: in vivo. The procedure, abridged:
as §3

Another data set relates to A-427. Put plainly: Cytotoxicity against human A427 cells expressing WT p53 and Mdmx assessed as growth inhibition after 48 hrs by crystal violet staining based spectrophotometry. In kind it is functional, cell-based. Summed up:
as §5

The test system of a further data set is HCT-116. The experiment in a line: Cytotoxicity against human HCT116 cells expressing WT p53 and Mdmx assessed as growth inhibition after 48 hrs by crystal violet staining based spectrophotometry. In kind it is functional, cell-based. Summed up: as §5
Data set [15] concerns Mus musculus. Put plainly: Induction of apoptosis in human HCT116 cells xenografted nude BALB/c mouse tumors at 100 to 150 mg/kg/day, po administered every other day until day 38 and measured on day 40 by TUNEL assay. Type of data set: functional, organism-based. As to conditions: HCT-116. The procedure, abridged: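 Tumor sections from orally dosed HCT116-xenograft nude mice underwent TUNEL staining, performed by an outside service. TUNEL-positive cells were counted as a percentage of all cells over eight fields at ×20 magnification.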

Data set [16] is described as follows: Cytotoxicity against human TIG7 cells expressing wild-type p53 assessed as growth inhibition after 48 hrs by crystal violet staining based spectrophotometry. The conditions noted are these: tig7, 48 h.
In a further data set the test system is MDA-MB-468. Put plainly: Cytotoxicity against human MDA-MB-468 cells expressing mutant p53 assessed as growth inhibition after 48 hrs by crystal violet staining based spectrophotometry. In kind it is functional, cell-based. The procedure, abridged:
as §5

Data set [17] is described as follows: Antitumor activity against human HCT116 cells xenografted in nude BALB/c mouse assessed as decrease in tumor growth at 100 mg/kg/day, po administered every other day until day 38 and measured on day 40. Type of data set: functional. The conditions noted are these: HCT-116, po. The procedure, abridged:
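Female BALB/c-nu/nu mice, 6 weeks old, given HCT116 cells (1.5 × 10^6 in 100 µL Matrigel) subcutaneously in the back. Once tumours reached 70–143 mm3, drug (2.0 mg/200 µL) or vehicle (0.1% Tween 80, 200 µL) was given orally every other day to day 38. Tumour length/width and body weight were tracked. Result expressed as mean treated tumour volume as % of control mean.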

Data set [18] has as its system Mus musculus. Put plainly: Upregulation of p21 protein expression in human HCT116 cells xenografted nude BALB/c mouse tumors at 150 mg/kg/day, po administered every other day until day 38 and measured on day 40 by Western blot analysis. In kind it is functional, organism-based. The conditions noted are these: HCT-116. Summed up:
as §4

A word on the IC50: it is the concentration that inhibits the measured activity by half. With `O=C(Nc1ccccc1S)c1ccccc1`, the IC50 in data set [1] is 7.2 µM; in data set [2], above 25 µM; in data set [3] it was above 25 µM; in [4], above 25 µM.
As to `COc1ccc(C2=N[C@@H](c3ccc(Cl)cc3)[C@@H](c3ccc(Cl)cc3)N2C(=O)N2CCNC(=O)C2)c(OC(C)C)c1`, the result in the data set on MCF7 [5], in the data set on MCF7 [6], in the data set with IMR-32, in the data set with MCF7 [7] and in the data set on MCF7 [8] was Active.
With `CC(C)C(=O)Nc1ccccc1SC(=O)C(C)C`, the Activity result is “Non-toxic” in the data set on Mus musculus [9]; “Dose-dependent effect” in the data set with MCF7 [5]; “Non-toxic” in the data set on Mus musculus [14]; “Dose-dependent effect” in the data set with MCF7 [7]; “Dose-dependent effect” in the data set with Mus musculus [15]; “Toxic” in data set [16]. Further, the Activity entry in the data set with MCF7 [8] is “Dose-dependent effect”. For the same molecule, the outcome with Mus musculus [10], in the data set on Mus musculus [12], in the data set on MCF7 [6], in the data set with Mus musculus [13], with IMR-32 and in the data set with Mus musculus [18] was Active. In addition, the “growth inhibition (GI)” value with MCF7 [11], in the data set on A-427 and with HCT-116 was “Dose-dependent effect” throughout. The “growth inhibition (GI)” value with A-431 and in the data set on MDA-MB-468 was “Active” in each case. Further, the IC50 is 1.5 µM in [1], 13.1 µM in data set [2], above 25 µM in data set [3] and above 25 µM in data set [4]. For the same molecule, the T/C % at 100 mg/kg/day in data set [17] worked out at 49%.
For `O=C(Nc1ccccc1S)c1ccc(Cl)cc1`, the IC50 in [1] is 3.4 µM; in [2], 18.4 µM; in data set [3] it was above 25 µM; in data set [4] it was above 25 µM.
For the molecule `CC(C)C(=O)Nc1ccccc1OC(=O)C(C)C`, the half-maximal inhibitory concentration (IC50) in [1], in data set [2], in data set [3] and in [4] was above 25 µM throughout.
Regarding `CC(C)C(=O)Nc1ccccc1O`, the IC50 in data set [1], in data set [2], in data set [3] and in data set [4] was above 25 µM each time.
As for `O=C(Nc1ccccc1S)c1ccc(Cl)nc1`, the half-maximal inhibitory concentration (IC50) in data set [1] is 8.9 µM; in data set [2], 15.3 µM; in [3], above 25 µM; in data set [4] it was above 25 µM.
Take `CC(C)C(=O)Nc1ccccc1S`: the “growth inhibition (GI)” value in the data set with MCF7 [11], in the data set on A-431, with A-427, with HCT-116 and with MDA-MB-468 was “Active” each time. For the same molecule, the IC50 was 6.3 µM in data set [1], above 25 µM in data set [2], above 25 µM in data set [3] and above 25 µM in data set [4].
With `CC(C)C(=O)Sc1ccccc1NC(=O)c1ccccc1`, the IC50 was 4.6 µM in data set [1], 14.6 µM in data set [2], above 25 µM in data set [3] and above 25 µM in data set [4].
`CCCCCCCC(=O)Nc1ccccc1S`: the IC50 in data set [1], in [2], in data set [3] and in [4] was above 25 µM throughout.
